Results: PMC5656813 (Arthritis & Rheumatology (Hoboken, N.j.), 2017)

Key:
RA patients [1] = assay: Studies 1 and 2, laboratory safety, hematology, vital signs, EKG; type: in vivo, human
Outline: (§1)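 Both double-blind, placebo-controlled trials in RA patients on stable MTX. Oral capsules daily for 4 weeks, with 7–10-day follow-up: 200 mg once daily or 100 mg twice daily (study 1); 30, 75, 150 or 300 mg once daily (study 2). At every visit: AEs, vital signs, hematology, serum biochemistry, coagulation and urinalysis. EKG at baseline and follow-up, plus week 4 in study 1. Safety population, descriptive treatment-emergent AE summaries.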

[2] = cited from earlier work
RA patients [3] = assay: Study 1, treatment‐emergent adverse events; type: in vivo, human; conditions: for treatment-related TEAE: Abdominal discomfort / treatment-related TEAE: Abdominal pain, upper / treatment-related TEAE: Aspartate aminotransferase increased / treatment-related TEAE: Blood amylase increased / treatment-related TEAE: Blood and lymphatic system disorders / treatment-related TEAE: Blood triglycerides increased / treatment-related TEAE: Cystitis, noninfectious / treatment-related TEAE: Duodenogastric reflux / treatment-related TEAE: Ear and labyrinth disorders / treatment-related TEAE: Gastrointestinal disorders / treatment-related TEAE: Gastrointestinal pain / treatment-related TEAE: General disorders and administration site reactions / treatment-related TEAE: Gingival bleeding / treatment-related TEAE: Infections and infestations / treatment-related TEAE: Laboratory findings / treatment-related TEAE: Lipase increased / treatment-related TEAE: Musculoskeletal and connective tissue disorders / treatment-related TEAE: Nervous system disorders / treatment-related TEAE: Renal and urinary disorders: study 1
Outline: as §1

[4] = Studies 1 and 2, steady‐state plasma PK of filgotinib and its major metabolite; type: in vivo, human; conditions: for Cmax / Tmax / AUC: human, plasma, oral
Outline: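 RA patients on stable methotrexate took oral test compound or placebo capsules for 4 weeks: 200 mg once daily or 100 mg twice daily (study 1), or 30, 75, 150 or 300 mg once daily (study 2). In a subset (12 and 15 patients), plasma parent and major metabolite were sampled predose and 1, 2, 3, 5 and 8 h after the morning dose, at week 2 or 4. Descriptive statistics were calculated by dose.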

dose proportionality of PK ([4]; 30–300 mg range): essentially dose proportional
Cmax ([4]; 30 mg): 71.6 ng/mL
Tmax ([4]; 30 mg): 1 h
AUC ([4]; 30 mg, AUCtau of filgotinib, steady state, 30 mg once daily, study 2, arithmetic mean (coefficient of variation)): 1340 ng·h/mL
Cmax ([4]; 75 mg): 492 ng/mL
Cmax ([4]; 100 mg): 730 ng/mL
AUC ([4]; 100 mg, AUCtau of filgotinib, steady state, 100 mg twice daily, study 1, arithmetic mean (coefficient of variation)): 2470 ng·h/mL
Cmax ([4]; 150 mg): 1160 ng/mL
Tmax ([4]; 150 mg): 1 h
AUC ([4]; 150 mg, AUCtau of filgotinib, steady state, 150 mg once daily, study 2, arithmetic mean (coefficient of variation)): 6440 ng·h/mL
AUC ([4]; 150 mg, AUCtau, other 4 patients, 150 mg once daily, study 2): 4790 to 5290 ng·h/mL
Cmax ([4]; 200 mg): 1430 ng/mL
AUC ([4]; 200 mg, AUCtau of filgotinib, steady state, 200 mg once daily, study 1, arithmetic mean (coefficient of variation)): 5380 ng·h/mL
Cmax ([4]; 300 mg): 1340 ng/mL
AUC ([4]; 300 mg, AUCtau of filgotinib, steady state, 300 mg once daily, study 2, arithmetic mean (coefficient of variation)): 7710 ng·h/mL
time of dosing to attain steady state ([4]; in vivo): ≤ 2 days
Compound: O=C(Nc1nc2cccc(-c3ccc(CN4CCS(=O)(=O)CC4)cc3)n2n1)C1CC1 [Filgotinib]
Creatinine, mean change, day 28 (RA patients [1]; 30 mg once daily): 1.47 µmol/L
HDL cholesterol, mean change, day 28 (RA patients [1]; 30 mg once daily): 0.03 mmol/L
Hemoglobin, mean change, day 28 (RA patients [1]; 30 mg once daily): −0.3 gm/liter
LDL cholesterol, mean change, day 28 (RA patients [1]; 30 mg once daily): 0.25 mmol/L
Neutrophils, mean change, day 28 (RA patients [1]; 30 mg once daily): -6.5e+08 L⁻¹
Platelets, mean change, day 28 (RA patients [1]; 30 mg once daily): -1.8e+10 L⁻¹
Creatinine, mean change, day 28 (RA patients [1]; 75 mg once daily): 5.18 µmol/L
HDL cholesterol, mean change, day 28 (RA patients [1]; 75 mg once daily): 0.11 mmol/L
Hemoglobin, mean change, day 28 (RA patients [1]; 75 mg once daily): 2.0 gm/liter
LDL cholesterol, mean change, day 28 (RA patients [1]; 75 mg once daily): 0.14 mmol/L
Neutrophils, mean change, day 28 (RA patients [1]; 75 mg once daily): -7.4e+08 L⁻¹
Platelets, mean change, day 28 (RA patients [1]; 75 mg once daily): -3.5e+10 L⁻¹
Creatinine, mean change, day 28 (RA patients [1]; 100 mg twice daily): -6.98 µmol/L
HDL cholesterol, mean change, day 28 (RA patients [1]; 100 mg twice daily): 0.20 mmol/L
Hemoglobin, mean change, day 28 (RA patients [1]; 100 mg twice daily): 3.0 gm/liter
LDL cholesterol, mean change, day 28 (RA patients [1]; 100 mg twice daily): 0.07 mmol/L
Neutrophils, mean change, day 28 (RA patients [1]; 100 mg twice daily): -1.45e+09 L⁻¹
Platelets, mean change, day 28 (RA patients [1]; 100 mg twice daily): -3.5e+10 L⁻¹
Creatinine, mean change, day 28 (RA patients [1]; 150 mg once daily): 4.50 µmol/L
HDL cholesterol, mean change, day 28 (RA patients [1]; 150 mg once daily): 0.07 mmol/L
Hemoglobin, mean change, day 28 (RA patients [1]; 150 mg once daily): −1.0 gm/liter
LDL cholesterol, mean change, day 28 (RA patients [1]; 150 mg once daily): 0.01 mmol/L
Neutrophils, mean change, day 28 (RA patients [1]; 150 mg once daily): -1.37e+09 L⁻¹
Platelets, mean change, day 28 (RA patients [1]; 150 mg once daily): -3.2e+10 L⁻¹
increase in HDL at week 4 versus baseline (RA patients [1]; 200 mg): ~15%
Creatinine, mean change, day 28 (RA patients [1]; 200 mg once daily): 5.47 µmol/L
HDL cholesterol, mean change, day 28 (RA patients [1]; 200 mg once daily): 0.16 mmol/L
Hemoglobin, mean change, day 28 (RA patients [1]; 200 mg once daily): 7.8 gm/liter
LDL cholesterol, mean change, day 28 (RA patients [1]; 200 mg once daily): -0.25 mmol/L
Neutrophils, mean change, day 28 (RA patients [1]; 200 mg once daily): -1.21e+09 L⁻¹
Platelets, mean change, day 28 (RA patients [1]; 200 mg once daily): -3.3e+10 L⁻¹
increase in HDL at week 4 versus baseline (RA patients [1]; 300 mg): > 30%
Creatinine, mean change, day 28 (RA patients [1]; 300 mg once daily): 6.90 µmol/L
HDL cholesterol, mean change, day 28 (RA patients [1]; 300 mg once daily): 0.48 mmol/L
Hemoglobin, mean change, day 28 (RA patients [1]; 300 mg once daily): 4.4 gm/liter
LDL cholesterol, mean change, day 28 (RA patients [1]; 300 mg once daily): 0.37 mmol/L
Neutrophils, mean change, day 28 (RA patients [1]; 300 mg once daily): -1.13e+09 L⁻¹
Platelets, mean change, day 28 (RA patients [1]; 300 mg once daily): -5.8e+10 L⁻¹
decrease in neutrophils from baseline (RA patients [1]; doses of ≥75 mg): 14–24%
lymphocytes and lymphocyte subpopulations (RA patients [1]; during filgotinib treatment): unaffected
liver function tests (transaminases) (RA patients [1]; in vivo): lack of changes
neutropenia (RA patients [1]; in vivo): no neutropenia
reticulocytes (RA patients [1]; in vivo): absence of effects
vital signs values and EKG parameters (RA patients [1]; in vivo): No clinically relevant trends or changes
PK half‐life [2]: ~7 h
treatment-related TEAE: Abdominal discomfort (RA patients [3]; 100 mg twice daily): 1 (8.3) number (%) of patients
treatment-related TEAE: Abdominal pain, upper (RA patients [3]; 100 mg twice daily): 0 number (%) of patients
treatment-related TEAE: Aspartate aminotransferase increased (RA patients [3]; 100 mg twice daily): 0 number (%) of patients
treatment-related TEAE: Blood amylase increased (RA patients [3]; 100 mg twice daily): 0 number (%) of patients
treatment-related TEAE: Blood and lymphatic system disorders (RA patients [3]; 100 mg twice daily): 0 number (%) of patients
treatment-related TEAE: Blood triglycerides increased (RA patients [3]; 100 mg twice daily): 0 number (%) of patients
treatment-related TEAE: Cystitis, noninfectious (RA patients [3]; 100 mg twice daily): 0 number (%) of patients
treatment-related TEAE: Duodenogastric reflux (RA patients [3]; 100 mg twice daily): 0 number (%) of patients
treatment-related TEAE: Ear and labyrinth disorders (RA patients [3]; 100 mg twice daily): 0 number (%) of patients
treatment-related TEAE: Gastrointestinal disorders (RA patients [3]; 100 mg twice daily): 2 (16.7) number (%) of patients
treatment-related TEAE: Gastrointestinal pain (RA patients [3]; 100 mg twice daily): 0 number (%) of patients
treatment-related TEAE: General disorders and administration site reactions (RA patients [3]; 100 mg twice daily): 0 number (%) of patients
treatment-related TEAE: Gingival bleeding (RA patients [3]; 100 mg twice daily): 0 number (%) of patients
treatment-related TEAE: Infections and infestations (RA patients [3]; 100 mg twice daily): 0 number (%) of patients
treatment-related TEAE: Laboratory findings (RA patients [3]; 100 mg twice daily): 1 (8.3) number (%) of patients
treatment-related TEAE: Lipase increased (RA patients [3]; 100 mg twice daily): 1 (8.3) number (%) of patients
treatment-related TEAE: Musculoskeletal and connective tissue disorders (RA patients [3]; 100 mg twice daily): 0 number (%) of patients
treatment-related TEAE: Nervous system disorders (RA patients [3]; 100 mg twice daily): 1 (8.3) number (%) of patients
treatment-related TEAE: Renal and urinary disorders (RA patients [3]; 100 mg twice daily): 0 number (%) of patients
treatment-related TEAE: Abdominal discomfort (RA patients [3]; 200 mg once daily): 0 number (%) of patients
treatment-related TEAE: Abdominal pain, upper (RA patients [3]; 200 mg once daily): 1 (8.3) number (%) of patients
treatment-related TEAE: Aspartate aminotransferase increased (RA patients [3]; 200 mg once daily): 0 number (%) of patients
treatment-related TEAE: Blood amylase increased (RA patients [3]; 200 mg once daily): 0 number (%) of patients
treatment-related TEAE: Blood and lymphatic system disorders (RA patients [3]; 200 mg once daily): 0 number (%) of patients
treatment-related TEAE: Blood triglycerides increased (RA patients [3]; 200 mg once daily): 0 number (%) of patients
treatment-related TEAE: Cystitis, noninfectious (RA patients [3]; 200 mg once daily): 0 number (%) of patients
treatment-related TEAE: Duodenogastric reflux (RA patients [3]; 200 mg once daily): 0 number (%) of patients
treatment-related TEAE: Ear and labyrinth disorders (RA patients [3]; 200 mg once daily): 0 number (%) of patients
treatment-related TEAE: Gastrointestinal disorders (RA patients [3]; 200 mg once daily): 2 (16.7) number (%) of patients
treatment-related TEAE: Gastrointestinal pain (RA patients [3]; 200 mg once daily): 0 number (%) of patients
treatment-related TEAE: General disorders and administration site reactions (RA patients [3]; 200 mg once daily): 0 number (%) of patients
treatment-related TEAE: Gingival bleeding (RA patients [3]; 200 mg once daily): 0 number (%) of patients
treatment-related TEAE: Infections and infestations (RA patients [3]; 200 mg once daily): 0 number (%) of patients
treatment-related TEAE: Laboratory findings (RA patients [3]; 200 mg once daily): 0 number (%) of patients
treatment-related TEAE: Lipase increased (RA patients [3]; 200 mg once daily): 0 number (%) of patients
treatment-related TEAE: Musculoskeletal and connective tissue disorders (RA patients [3]; 200 mg once daily): 0 number (%) of patients
treatment-related TEAE: Nervous system disorders (RA patients [3]; 200 mg once daily): 1 (8.3) number (%) of patients
treatment-related TEAE: Renal and urinary disorders (RA patients [3]; 200 mg once daily): 0 number (%) of patients
overall tolerability (RA patients [3]; studies 1 and 2): generally well tolerated
